pKd: −log10 of the molar value. Calls of active or inactive are those of the source. No cut-off for these calls is given here.
What was measured:
[1] = biological target: T1, Integrin alpha-L (Mus musculus) (UniProt P24063); experiment: Inhibition of LFA-1/ICAM-1 interaction in mouse CT26 cells assessed as PMA-induced adhesion to ICAM-1 expressing HSE cells at 20 ug/ 5 x 10^5 cells by fluorometric microplate reader analysis; format: cell-based
T1 sequence (whole entry): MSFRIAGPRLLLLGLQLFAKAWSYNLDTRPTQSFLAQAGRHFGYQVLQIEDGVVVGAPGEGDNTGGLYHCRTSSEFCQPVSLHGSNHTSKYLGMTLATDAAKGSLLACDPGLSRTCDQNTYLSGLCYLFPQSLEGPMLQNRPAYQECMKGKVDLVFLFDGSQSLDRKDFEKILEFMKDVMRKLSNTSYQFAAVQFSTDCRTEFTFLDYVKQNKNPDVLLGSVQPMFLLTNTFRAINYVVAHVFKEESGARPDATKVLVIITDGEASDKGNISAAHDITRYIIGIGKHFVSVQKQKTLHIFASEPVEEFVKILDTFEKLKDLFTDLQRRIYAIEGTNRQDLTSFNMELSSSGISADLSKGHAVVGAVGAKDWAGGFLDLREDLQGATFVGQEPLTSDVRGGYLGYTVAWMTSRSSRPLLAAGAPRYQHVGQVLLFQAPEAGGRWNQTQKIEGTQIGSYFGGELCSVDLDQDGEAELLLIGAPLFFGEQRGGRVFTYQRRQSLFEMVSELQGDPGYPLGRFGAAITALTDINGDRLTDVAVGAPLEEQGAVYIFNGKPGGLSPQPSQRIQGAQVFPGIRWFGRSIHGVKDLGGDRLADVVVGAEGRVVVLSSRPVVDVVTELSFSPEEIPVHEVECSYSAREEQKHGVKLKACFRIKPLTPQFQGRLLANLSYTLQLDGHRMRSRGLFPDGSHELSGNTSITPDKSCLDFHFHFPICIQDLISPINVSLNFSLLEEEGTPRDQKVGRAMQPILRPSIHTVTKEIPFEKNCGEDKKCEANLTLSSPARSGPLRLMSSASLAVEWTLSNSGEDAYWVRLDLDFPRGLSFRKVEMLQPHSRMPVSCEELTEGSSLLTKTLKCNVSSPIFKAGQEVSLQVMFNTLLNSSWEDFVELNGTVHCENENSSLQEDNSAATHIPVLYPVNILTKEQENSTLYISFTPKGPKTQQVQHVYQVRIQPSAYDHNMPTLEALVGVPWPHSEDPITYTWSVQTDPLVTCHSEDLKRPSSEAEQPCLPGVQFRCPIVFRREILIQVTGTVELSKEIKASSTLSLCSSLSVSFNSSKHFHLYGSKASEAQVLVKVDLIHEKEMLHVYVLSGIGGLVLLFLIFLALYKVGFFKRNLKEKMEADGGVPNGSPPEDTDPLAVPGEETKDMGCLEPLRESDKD
Method in brief: (§1)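 CT26-CC or Lim51b-CC cells were stimulated with PMA and preincubated for 30 min with compound or anti-LFA-1 antibody. Adhesion to hepatic sinusoidal endothelial cells was then quantified using a previously validated in vitro bioassay. Significance was assessed by ANOVA with Bonferroni post hoc test.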

CT26 [2] = experiment: Antitumor activity against mouse CT26 cells allografted in BALB/c mouse assessed as decrease in expression level of protein Ki67 at 2.5 mg/kg, sc measured on day 15 relative to control; format: functional; design: scale not given: the % may be the effect or the level left; conditions: route subcutaneous
Method in brief: (§2)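 BALB/c mice were injected subcutaneously with 5 × 10⁵ CT26-CC cells. Compound/PAMAM G3.5 was then given as daily subcutaneous injections at 2.5 mg/kg. Primary tumors were removed on day 15 and their volume was measured. Ki67 was scored by immunohistochemistry as the percentage of positive tumor cells across 10 random fields. Significance was assessed by ANOVA with a post hoc test.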

CT26 [3] = experiment: Antitumor activity against mouse CT26 cells allografted in BALB/c mouse assessed as decrease in tumor volume at 2.5 mg/kg, sc measured on day 15 relative to control; format: functional; design: scale not given: the % may be the effect or the level left; conditions: route subcutaneous; method in brief: as §2
[4] = biological target: T2, Integrin alpha-L (Homo sapiens) (UniProt P20701); experiment: Inhibition of LFA-1/ICAM-1 interaction in human peripheral blood leukocytes assessed as reduction on PMA-induced adhesion to immobilized human recombinant ICAM-1 at 20 ug/ 5 x 10^5 cells after 30 mins by fluorescence assay; format: cell-based
T2 sequence (whole entry): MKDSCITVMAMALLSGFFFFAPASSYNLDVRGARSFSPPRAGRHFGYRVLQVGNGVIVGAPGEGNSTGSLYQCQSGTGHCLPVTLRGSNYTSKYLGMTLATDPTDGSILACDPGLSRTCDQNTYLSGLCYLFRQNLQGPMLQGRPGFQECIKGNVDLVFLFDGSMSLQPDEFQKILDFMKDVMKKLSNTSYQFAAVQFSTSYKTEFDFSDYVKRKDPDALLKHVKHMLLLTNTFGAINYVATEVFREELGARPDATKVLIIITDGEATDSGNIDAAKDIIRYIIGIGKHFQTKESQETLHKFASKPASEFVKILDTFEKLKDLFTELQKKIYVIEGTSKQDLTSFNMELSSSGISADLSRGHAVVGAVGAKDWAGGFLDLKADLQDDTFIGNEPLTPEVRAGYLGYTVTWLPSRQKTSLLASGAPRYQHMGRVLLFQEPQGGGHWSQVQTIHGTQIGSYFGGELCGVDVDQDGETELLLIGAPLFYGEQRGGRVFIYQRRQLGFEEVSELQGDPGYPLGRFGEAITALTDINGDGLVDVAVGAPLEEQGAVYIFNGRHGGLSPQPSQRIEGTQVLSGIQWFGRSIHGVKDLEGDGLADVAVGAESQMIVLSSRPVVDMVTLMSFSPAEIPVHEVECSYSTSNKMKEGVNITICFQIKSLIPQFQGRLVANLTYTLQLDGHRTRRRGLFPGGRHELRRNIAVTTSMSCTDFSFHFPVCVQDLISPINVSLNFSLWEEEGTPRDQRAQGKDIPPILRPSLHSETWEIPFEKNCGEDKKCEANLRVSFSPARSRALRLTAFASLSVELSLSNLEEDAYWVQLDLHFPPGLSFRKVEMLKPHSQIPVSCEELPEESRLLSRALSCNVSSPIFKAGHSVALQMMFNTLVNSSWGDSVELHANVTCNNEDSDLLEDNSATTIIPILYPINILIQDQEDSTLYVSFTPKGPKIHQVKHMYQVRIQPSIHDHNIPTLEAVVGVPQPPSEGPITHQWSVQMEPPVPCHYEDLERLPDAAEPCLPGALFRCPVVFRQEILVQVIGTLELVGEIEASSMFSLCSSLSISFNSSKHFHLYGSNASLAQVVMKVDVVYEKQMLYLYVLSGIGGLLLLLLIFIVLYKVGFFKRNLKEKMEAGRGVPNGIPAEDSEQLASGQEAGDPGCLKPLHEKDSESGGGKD
Method in brief: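 Human peripheral blood leukocytes were stimulated with PMA and preincubated with compound. Adhesion to immobilized recombinant human ICAM-1, a commercial form containing all five extracellular domains, was then quantified. Significance was assessed by ANOVA with Bonferroni post hoc test.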

[5] = biological target: T1, Integrin alpha-L (Mus musculus); experiment: Inhibition of LFA-1/ICAM-1 interaction in mouse Lim51b cells assessed as PMA-induced adhesion to ICAM-1 expressing HSE cells at 20 ug/ 5 x 10^5 cells after 30 mins by fluorometric microplate reader analysis; format: cell-based; method in brief: as §1
[6] = Binding affinity to I-domain of human integrin alphaL (amino acid residues 128 to 307) plus initial methionine K287C/K294C mutant expressed in BL21 cells by NMR spectroscopy; format: cell-based
Integrin alpha-L = biological target: T3, Integrin alpha-L (Homo sapiens, UniProt P20701); experiment: Binding affinity to I-domain of human integrin alphaL (amino acid residues 128 to 307) plus initial methionine expressed in Escherichia coli by NMR spectroscopy
T3 sequence (P20701 whole entry): T2 sequence (whole entry)

B16 [7] = experiment: Inhibition of VEGF production in mouse B16 M cells at 10 ug/ml preincubated for 30 mins prior to H2O2 addition measured after 2 hrs by ELISA; format: functional, cell-based
B16 [8] = experiment: Inhibition of VEGF production in mouse B16 M cells at 10 ug/ml preincubated for 30 mins prior to ICAM addition measured after 2 hrs by ELISA; format: functional, cell-based
CT26 [9] = experiment: Antimetastatic activity against mouse CT26 cells allografted in BALB/c mouse assessed as decrease in cancer cell volume in liver at 10 ug/ml preincubated for 30 mins prior to inoculation measured on day 14 relative to control; format: functional
Method in brief: (§3)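 Male BALB/c mice, 6–8 weeks old and anesthetized (n = 10 per group; three independent experiments), received an intrasplenic injection of 1.5 × 10⁵ viable CT26-CC cells in 0.1 mL Hank's balanced salt solution. Mice were killed on day 14. Densitometric and stereological image analysis gave metastases per 100 mm³ liver (fifteen sections per liver) and the percentage of liver volume occupied.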

CT26 [10] = experiment: Antimetastatic activity against mouse CT26 cells allografted in BALB/c mouse assessed as reduction in metastasis density at 10 ug/ml preincubated for 30 mins prior to inoculation measured on day 14 relative to control; format: functional; method in brief: as §3
B16M = experiment: Inhibition of VLA-4/VCAM-1 interaction in mouse B16M cells assessed as PMA-induced adhesion to immobilized VCAM-1 at 25 ug/ 5 x 10^5 cells after 30 mins by microplate reader analysis; format: cell-based
BL21 = experiment: Inhibition of I-domain of human integrin alphaL (amino acid residues 128 to 307) plus initial methionine K287C/K294C mutant-ICAM1 interaction expressed in BL21 cells after 4 hrs by NMR analysis
[11] = biological target: Integrin alpha-2 (Homo sapiens) (UniProt P17301); experiment: Binding affinity to integrin alpha2 I-domain (unknown origin)
Sequence of Integrin alpha-2 (Homo sapiens) (P17301 whole entry): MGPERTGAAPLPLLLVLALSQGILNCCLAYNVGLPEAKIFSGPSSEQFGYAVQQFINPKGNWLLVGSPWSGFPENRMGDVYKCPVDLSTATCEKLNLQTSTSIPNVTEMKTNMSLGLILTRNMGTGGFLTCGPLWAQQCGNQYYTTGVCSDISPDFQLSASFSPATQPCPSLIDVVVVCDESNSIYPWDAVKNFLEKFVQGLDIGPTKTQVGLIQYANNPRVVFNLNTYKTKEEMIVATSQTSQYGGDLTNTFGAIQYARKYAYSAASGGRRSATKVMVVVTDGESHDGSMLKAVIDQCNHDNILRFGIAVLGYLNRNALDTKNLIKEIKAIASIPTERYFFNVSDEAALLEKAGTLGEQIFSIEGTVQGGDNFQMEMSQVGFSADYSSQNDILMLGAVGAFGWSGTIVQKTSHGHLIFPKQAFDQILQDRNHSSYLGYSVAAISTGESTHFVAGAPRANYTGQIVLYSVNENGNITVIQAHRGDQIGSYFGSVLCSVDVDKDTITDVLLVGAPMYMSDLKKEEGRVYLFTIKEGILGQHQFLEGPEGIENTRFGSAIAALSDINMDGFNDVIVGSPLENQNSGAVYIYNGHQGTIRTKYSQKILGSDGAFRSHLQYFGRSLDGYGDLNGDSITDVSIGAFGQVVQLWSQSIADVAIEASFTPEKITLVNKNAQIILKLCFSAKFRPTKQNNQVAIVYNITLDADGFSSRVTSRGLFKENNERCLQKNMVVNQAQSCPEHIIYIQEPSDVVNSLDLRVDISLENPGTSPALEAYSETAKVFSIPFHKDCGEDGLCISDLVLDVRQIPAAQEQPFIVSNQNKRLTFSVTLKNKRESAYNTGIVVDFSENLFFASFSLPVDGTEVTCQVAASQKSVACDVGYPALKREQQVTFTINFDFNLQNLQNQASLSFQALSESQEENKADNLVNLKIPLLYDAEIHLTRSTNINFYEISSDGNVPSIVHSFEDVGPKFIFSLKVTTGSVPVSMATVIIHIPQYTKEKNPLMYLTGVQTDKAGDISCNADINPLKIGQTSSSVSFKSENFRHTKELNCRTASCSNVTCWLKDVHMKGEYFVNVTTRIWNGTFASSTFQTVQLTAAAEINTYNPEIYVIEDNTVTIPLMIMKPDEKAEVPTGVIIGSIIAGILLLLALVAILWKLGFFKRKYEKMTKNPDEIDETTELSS

Homo sapiens = organism: Homo sapiens; experiment: Binding affinity to protein G B1-domain (unknown origin)

## CC[C@H](C)[C@H](OCc1ccccc1)[C@H]1[C@H]([N+](=O)[O-])[C@H](c2ccccc2)N[C@]1(C)C(=O)NCCCCCC(=O)O
[1]
  inhibition: Active

## CC[C@H](C)[C@H](OCc1ccccc1)[C@H]1[C@H]([N+](=O)[O-])[C@H](c2ccccc2)N[C@@H]1C(=O)NCCCCCC(=O)O
CT26 [2]
  Activity: 40%
CT26 [3]
  Activity: 85%
[4]
  inhibition: Active
[1]
  inhibition: Active

## CC[C@H](C)[C@H](OCc1ccccc1)[C@H]1[C@H]([N+](=O)[O-])[C@H](c2ccccc2)N[C@@H]1C(=O)NCC(=O)O
[1]
  inhibition: inactive

## CC[C@H](C)[C@H](OCc1ccccc1)[C@H]1[C@H]([N+](=O)[O-])[C@H](c2ccccc2)N[C@]1(C)C(=O)NCCCCC(=O)O
[1]
  inhibition: Active

## CC[C@H](C)[C@H](OCc1ccccc1)[C@H]1[C@H]([N+](=O)[O-])[C@H](c2ccccc2)N(C(=O)CN)[C@]1(C)C(=O)NCCC(=O)O
CT26 [2]
  Activity: 40%
CT26 [3]
  Activity: 77%
[1]
  inhibition: Active

## CC[C@H](C)[C@H](OCc1ccccc1)[C@H]1[C@H]([N+](=O)[O-])[C@H](c2ccccc2)N[C@@H]1C(=O)NCCC(=O)O
[5]
  inhibition: Active
[1]
  inhibition: Active

## CC[C@H](C)[C@H](OCc1ccccc1)[C@H]1[C@H]([N+](=O)[O-])[C@H](c2ccccc2)N[C@@H]1C(=O)NCCCCC(=O)O
[1]
  inhibition: Active

## CC[C@H](C)[C@H](OCc1ccccc1F)[C@H]1[C@H]([N+](=O)[O-])[C@H](c2ccsc2)N[C@@H]1C(=O)NCCC(=O)O
[1]
  inhibition: inactive

## CC[C@H](C)[C@H](OCc1ccccc1)[C@H]1[C@H]([N+](=O)[O-])[C@H](c2ccccc2)N[C@]1(C)C(=O)NCCC(=O)O
[6]
  pKd: 4.09
Integrin alpha-L
  pKd: 5.00
B16 [7]
  inhibition: Active
B16 [8]
  inhibition: Active
[4]
  inhibition: Active
CT26 [9]
  fold change (FC): 25
CT26 [10]
  fold change (FC): 25
[5]
  inhibition: Active
B16M
  inhibition: inactive
[1]
  inhibition: Active
BL21
  inhibition: inactive

## CC[C@H](C)[C@H](OCc1ccccc1)[C@H]1[C@H]([N+](=O)[O-])[C@H](c2ccccc2)N[C@@H]1C(=O)NCCCC(=O)O
[1]
  inhibition: Active

## CC[C@H](C)C(=O)O[C@H]1C[C@@H](C)C=C2C=C[C@H](C)[C@H](CC[C@@H]3C[C@@H](O)CC(=O)O3)[C@H]21
[11]
  Activity: inactive

## CC[C@H](C)[C@H](OCc1ccccc1)[C@H]1[C@H]([N+](=O)[O-])[C@H](c2ccccc2)N[C@]1(C)C(=O)NCCCC(=O)O
Integrin alpha-L
  pKd: 5.13
Homo sapiens
  Activity: inactive
[11]
  Activity: inactive
[1]
  inhibition: Active
